{"source": "ChEMBL document CHEMBL4002594", "about": "“Novel inhibitors of Plasmodium falciparum based on 2,5-disubstituted furans” (Eur J Med Chem, 2017)", "assay_type_in_all_cases": "ADME, organism-based", "key": {"[1]": {"assay": "Plasma concentration in Swiss outbred mouse at […], iv at 0.033 hrs by LC-MS analysis"}, "[2]": {"assay": "(§1) Plasma concentration in Sprague-Dawley rat at 20 mg/kg administered via oral gavage at […] by LC-MS analysis"}, "[3]": {"assay": "Plasma concentration in Swiss outbred mouse at […], iv at 0.5 hrs by LC-MS analysis"}, "[4]": {"assay": "Plasma concentration in Swiss outbred mouse at 48 mg/kg administered via oral gavage at 0.5 hrs by LC-MS analysis", "how_it_was_run": "(§2)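 Single oral administration of 48 mg/kg to male Swiss outbred mice. Plasma concentration-time profile reported as the mean and range of n=2 mice per time point.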"}, "[5]": {"assay": "Plasma concentration in Swiss outbred mouse at […], iv at 0.008 hrs by LC-MS analysis"}, "[6]": {"assay": "as §1", "remark": "listed apart in the source"}, "[7]": {"assay": "Plasma concentration in Sprague-Dawley rat at 1 mg/kg, iv administered as 10 mins infusion measured at 2.67 hrs by LC-MS analysis", "how_it_was_run": "(§3)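 Male Sprague Dawley rats were dosed IV (nominal 1 mg/kg; 0.9 mg/kg actual) or orally (nominal 20 mg/kg; 19 mg/kg actual). Plasma concentration–time profiles were determined, with n=2 rats per time point, and mean and range reported.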"}, "[8]": {"assay": "Plasma concentration in Sprague-Dawley rat at 1 mg/kg, iv administered as 10 mins infusion measured at 24.17 hrs by LC-MS analysis", "how_it_was_run": "as §3"}, "[9]": {"assay": "Plasma concentration in Swiss outbred mouse at 48 mg/kg administered via oral gavage at 7.5 hrs by LC-MS analysis", "how_it_was_run": "as §2"}, "[10]": {"assay": "Plasma concentration in Sprague-Dawley rat at 1 mg/kg, iv administered as 10 mins infusion measured at 0.5 hrs by LC-MS analysis", "how_it_was_run": "as §3"}, "[11]": {"assay": "Plasma concentration in Swiss outbred mouse at […], iv at 1 hr by LC-MS analysis"}, "[12]": {"assay": "Plasma concentration in Sprague-Dawley rat at 20 mg/kg administered via oral gavage at 0.5 hrs by LC-MS analysis", "how_it_was_run": "as §3"}, "[13]": {"assay": "Plasma concentration in Swiss outbred mouse at […], iv at 0.08 hrs by LC-MS analysis"}, "[14]": {"assay": "Plasma concentration in Swiss outbred mouse at […], iv at 4 hrs by LC-MS analysis"}, "[15]": {"assay": "Plasma concentration in Swiss outbred mouse at 48 mg/kg administered via oral gavage at 10 hrs by LC-MS analysis", "how_it_was_run": "as §2"}, "[16]": {"assay": "Plasma concentration in Swiss outbred mouse at […], iv at 7.5 hrs by LC-MS analysis"}, "[17]": {"assay": "Plasma concentration in Sprague-Dawley rat at 1 mg/kg, iv administered as 10 mins infusion measured at 10.17 hrs by LC-MS analysis", "how_it_was_run": "as §3"}, "[18]": {"assay": "Plasma concentration in Swiss outbred mouse at 48 mg/kg administered via oral gavage at 1 hr by LC-MS analysis", "how_it_was_run": "as §2"}, "[19]": {"assay": "Plasma concentration in Swiss outbred mouse at 48 mg/kg administered via oral gavage at 4 hrs by LC-MS analysis", "how_it_was_run": "as §2"}, "[20]": {"assay": "(§4) Plasma concentration in Sprague-Dawley rat at 1 mg/kg, iv administered as 10 mins infusion measured at […] by LC-MS analysis"}, "[21]": {"assay": "Plasma concentration in Sprague-Dawley rat at 20 mg/kg administered via oral gavage at 5 hrs by LC-MS analysis", "how_it_was_run": "as §3"}, "[22]": {"assay": "Plasma concentration in Sprague-Dawley rat at 1 mg/kg, iv administered as 10 mins infusion measured at 5.17 hrs by LC-MS analysis", "how_it_was_run": "as §3"}, "[23]": {"assay": "as §4", "remark": "listed apart in the source"}, "[24]": {"assay": "(§5) Plasma concentration in Swiss outbred mouse at […], iv at […] by LC-MS analysis"}, "[25]": {"assay": "Plasma concentration in Swiss outbred mouse at […], iv at 24 hrs by LC-MS analysis"}, "[26]": {"assay": "Plasma concentration in Sprague-Dawley rat at 20 mg/kg administered via oral gavage at 4 hrs by LC-MS analysis", "how_it_was_run": "as §3"}, "[27]": {"assay": "Plasma concentration in Sprague-Dawley rat at 1 mg/kg, iv administered as 10 mins infusion measured at 1.17 hrs by LC-MS analysis", "how_it_was_run": "as §3"}, "[28]": {"assay": "Plasma concentration in Swiss outbred mouse at […], iv at 2 hrs by LC-MS analysis"}, "[29]": {"assay": "as §5", "remark": "listed apart in the source"}, "[30]": {"assay": "Plasma concentration in Swiss outbred mouse at 48 mg/kg administered via oral gavage at 2 hrs by LC-MS analysis", "how_it_was_run": "as §2"}, "[31]": {"assay": "Plasma concentration in Sprague-Dawley rat at 1 mg/kg, iv administered as 10 mins infusion measured at 16.17 hrs by LC-MS analysis", "how_it_was_run": "as §3"}, "[32]": {"assay": "Plasma concentration in Sprague-Dawley rat at 20 mg/kg administered via oral gavage at 1 hr by LC-MS analysis", "how_it_was_run": "as §3"}, "[33]": {"assay": "Plasma concentration in Sprague-Dawley rat at 1 mg/kg, iv administered as 10 mins infusion measured at 0.08 hrs by LC-MS analysis", "how_it_was_run": "as §3"}, "[34]": {"assay": "Plasma concentration in Swiss outbred mouse at 48 mg/kg administered via oral gavage at […] by LC-MS analysis"}, "[35]": {"assay": "Plasma concentration in Swiss outbred mouse at 48 mg/kg administered via oral gavage at 24 hrs by LC-MS analysis", "how_it_was_run": "as §2"}, "[36]": {"assay": "Plasma concentration in Swiss outbred mouse at […], iv at 10 hrs by LC-MS analysis"}}}
{"smiles": "CN(C)CCCNc1ccc(-c2ccc(F)c(Cl)c2)o1", "values": [{"measurement": "concentration at 0.033 h", "setting": "[1]", "value": 149, "unit": "nM"}, {"measurement": "concentration at […]", "setting": "[2]", "value": 50, "unit": "nM"}, {"measurement": "concentration at 0.5 h", "setting": "[3]", "value": 44, "unit": "nM"}, {"measurement": "concentration at 0.5 h", "setting": "[4]", "value": 812, "unit": "nM"}, {"measurement": "concentration at 0.008 h", "setting": "[5]", "value": 841, "unit": "nM"}, {"measurement": "concentration at […]", "setting": "[6]", "value": 45.5, "unit": "nM"}, {"measurement": "concentration at 2.67 h", "setting": "[7]", "value": 20, "unit": "nM"}, {"measurement": "concentration at 24.17 h", "setting": "[8]", "value": 20, "unit": "nM"}, {"measurement": "concentration at 7.5 h", "setting": "[9]", "value": 239, "unit": "nM"}, {"measurement": "concentration at 0.5 h", "setting": "[10]", "value": 36, "unit": "nM"}, {"measurement": "concentration at 1 h", "setting": "[11]", "value": 43, "unit": "nM"}, {"measurement": "concentration at 0.5 h", "setting": "[12]", "value": 65, "unit": "nM"}, {"measurement": "concentration at 0.08 h", "setting": "[13]", "value": 80, "unit": "nM"}, {"measurement": "concentration at 4 h", "setting": "[14]", "value": 29, "unit": "nM"}, {"measurement": "concentration at 10 h", "setting": "[15]", "value": 192, "unit": "nM"}, {"measurement": "concentration at 7.5 h", "setting": "[16]", "value": 31, "unit": "nM"}, {"measurement": "concentration at 10.17 h", "setting": "[17]", "value": 29, "unit": "nM"}, {"measurement": "concentration at 1 h", "setting": "[18]", "value": 693, "unit": "nM"}, {"measurement": "concentration at 4 h", "setting": "[19]", "value": 132, "unit": "nM"}, {"measurement": "concentration at […]", "setting": "[20]", "value": 71, "unit": "nM"}, {"measurement": "concentration at 5 h", "setting": "[21]", "value": 27, "unit": "nM"}, {"measurement": "concentration at 5.17 h", "setting": "[22]", "value": 35, "unit": "nM"}, {"measurement": "concentration at […]", "setting": "[23]", "value": 255, "unit": "nM"}, {"measurement": "concentration at […]", "setting": "[24]", "value": 54, "unit": "nM"}, {"measurement": "concentration at 24 h", "setting": "[25]", "value": 22, "unit": "nM"}, {"measurement": "concentration at 4 h", "setting": "[26]", "value": 28, "unit": "nM"}, {"measurement": "concentration at 1.17 h", "setting": "[27]", "value": 29, "unit": "nM"}, {"measurement": "concentration at 2 h", "setting": "[28]", "value": 26, "unit": "nM"}, {"measurement": "concentration at […]", "setting": "[29]", "value": 310, "unit": "nM"}, {"measurement": "concentration at 2 h", "setting": "[30]", "value": 494, "unit": "nM"}, {"measurement": "concentration at 16.17 h", "setting": "[31]", "value": 25, "unit": "nM"}, {"measurement": "concentration at 1 h", "setting": "[32]", "value": 80, "unit": "nM"}, {"measurement": "concentration at 0.08 h", "setting": "[33]", "value": 334, "unit": "nM"}, {"measurement": "concentration at […]", "setting": "[34]", "value": 171, "unit": "nM"}, {"measurement": "concentration at 24 h", "setting": "[35]", "value": 208, "unit": "nM"}, {"measurement": "concentration at 10 h", "setting": "[36]", "value": 23, "unit": "nM"}]}
